Published values collected from several papers.
Protocols differ between the studies behind these lines.
Target: Dual specificity protein kinase CLK3 (CLK3, Homo sapiens, UniProt P49761)
Method: competition with immobilised ligand

O=S(=O)(NC1CCC(c2cc(F)ccc2F)(S(=O)(=O)c2ccc(Cl)cc2)CC1)C(F)(F)F (centres unmarked)  remaining binding (cell-free assay; 1 µM): 86%
CN(CCCC(F)(F)F)c1nccc(-c2cnn3ncccc23)n1  remaining binding (binding; 1 µM): 84%
COc1cnc(Nc2cccc(S(N)(=O)=O)c2)nc1N1CCN(c2ccccc2)C(=O)C1  remaining binding (binding; 1 µM): 100%
Cc1cnc(Nc2ccc(C(=O)N3CCC(N4CCCC4)CC3)cc2)nc1-c1cc2ccccc2s1  remaining binding (binding; 1 µM): 7%
CS(=O)(=O)c1cc(C2(NC(=O)c3cncc4c3cnn4-c3ccc(F)cc3)CC2)ccn1  remaining binding (cell-free assay; 1 µM): 86%
COc1cnc(Nc2cccc(S(N)(=O)=O)c2)nc1N1CCN(c2ccccc2)CC1  remaining binding (binding; 1 µM): 97%
O=C(NCCCN1CCOCC1)c1ccc(Nc2nccc(-c3cc4ccccc4s3)n2)cc1  remaining binding (binding; 1 µM): 84%
O=C(NCCCC1CCCCC1)c1ccc(CNC(=O)c2cnn(-c3ccccc3)c2C(F)(F)F)cc1  remaining binding (cell-free assay; 0.1 µM): 100%
C=CC(=O)N1CCC(C(=O)NCC(=O)N2CCN(c3nc(-c4cnc(N)nc4C(F)F)nc(N4CCOCC4)n3)CC2)CC1  remaining binding (binding; 1 µM): 97%
O=C(NCCCN1CCOCC1)c1ccc(Nc2ncc(Cl)c(-c3ccc(Cl)s3)n2)cc1  remaining binding (binding; 1 µM): 37%
O=C(NCC1CCOCC1)c1n[nH]cc1NC(=O)c1c(F)cccc1F  remaining binding (binding; 1 µM): 64%
FC(F)(F)Oc1cccc(-c2cnc3ccc(-c4ccncc4)nn23)c1  remaining binding (cell-free assay; 5 µM): 8.1%
O=C1CCc2cc(Nc3cc(OC4CCOCC4)c([N+](=O)[O-])cc3Cl)ccc2N1  remaining binding (cell-free assay; 1 µM): 100%
COc1ncc2cc3ccccc3nc2c1C#N  remaining binding (cell-free assay; 5 µM): 94%
